Results published in ChEMBL document CHEMBL1125009, “Variation in the aromatic ring of cromakalim: antihypertensive activity of pyranopyridines and 6-alkyl-2H-1-benzopyrans” (1990).

Legend:
Type in all cases: functional, Artery
Rattus norvegicus [1] = assay: The maximum fall in systolic blood pressure was determined at a dose of 10 mg/kg after oral administration in rats
Outline: (§1)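 Conscious spontaneously hypertensive rats (Japanese Okamoto strain, 14–24 weeks old), used only if systolic pressure was >180 mmHg, six per dose level. Dosed by oral needle into the esophagus as a solution or suspension in 1% w/v methylcellulose. Systolic pressure was read by tail-cuff, each reading the mean of at least six recordings, before dosing and at intervals from 1 to 6 h. The maximum fall was taken.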

Rattus norvegicus [2] = assay: The maximum fall in systolic blood pressure was determined at a dose of 0.3 mg/kg after oral administration in rats; outline: as §1
Rattus norvegicus [3] = assay: The maximum fall in systolic blood pressure was determined at a dose of 3.0 mg/kg after oral administration in rats; outline: as §1
Rattus norvegicus [4] = assay: The maximum fall in systolic blood pressure was determined at a dose of 1 mg/kg after oral administration in rats; outline: as §1
Rattus norvegicus [5] = assay: The maximum fall in systolic blood pressure was determined at a dose of 1.0 mg/kg after oral administration in rats; outline: as §1
Rattus norvegicus [6] = assay: The maximum fall in systolic blood pressure was determined at a dose of 0.1 mg/kg after oral administration in rats; outline: as §1
Rattus norvegicus [7] = assay: The maximum fall in systolic blood pressure was determined at a dose of 3 mg/kg after oral administration in rats; outline: as §1
Rattus norvegicus [8] = assay: The maximum fall in systolic blood pressure was determined at a dose of 10.0 mg/kg after oral administration in rats; outline: as §1

CC1(C)Oc2ncccc2[C@@H](N2CCCC2=O)[C@@H]1O
Max fall in blood pressure (Rattus norvegicus [1]): 5%

CC(=O)NC1c2cc(C)ccc2OC(C)(C)[C@H]1O (some centres not stated)
Max fall in blood pressure (Rattus norvegicus [2]): 9% | Max fall in blood pressure (Rattus norvegicus [3]): 20%

CC1(C)Oc2cnccc2[C@@H](N2CCCC2=O)[C@@H]1O
Max fall in blood pressure (Rattus norvegicus [4]): 7% | Max fall in blood pressure (Rattus norvegicus [1]): 41%

CC(=O)N[C@@H]1c2cnccc2OC(C)(C)[C@H]1O
Max fall in blood pressure (Rattus norvegicus [2]): 14% | Max fall in blood pressure (Rattus norvegicus [5]): 43%

CCc1ccc2c(c1)C(N1CCCC1=O)[C@H](O)C(C)(C)O2 (some centres not stated)
Max fall in blood pressure (Rattus norvegicus [2]): 11% | Max fall in blood pressure (Rattus norvegicus [5]): 54%

CC(C)c1ccc2c(c1)C(N1CCCC1=O)[C@H](O)C(C)(C)O2 (some centres not stated)
Max fall in blood pressure (Rattus norvegicus [2]): 17% | Max fall in blood pressure (Rattus norvegicus [5]): 36% | Max fall in blood pressure (Rattus norvegicus [3]): 60%

CC(C)(C)c1ccc2c(c1)C(N1CCCC1=O)[C@H](O)C(C)(C)O2 (some centres not stated)
Max fall in blood pressure (Rattus norvegicus [2]): 9% | Max fall in blood pressure (Rattus norvegicus [5]): 39% | Max fall in blood pressure (Rattus norvegicus [3]): 49%

CC1(C)Oc2ccncc2[C@@H](N2CCCCC2=O)[C@@H]1O
Max fall in blood pressure (Rattus norvegicus [2]): 55% | Max fall in blood pressure (Rattus norvegicus [5]): 56% | Max fall in blood pressure (Rattus norvegicus [6]): 24%

CC1(C)C=C(N2CCCCC2=O)c2cnccc2O1
Max fall in blood pressure (Rattus norvegicus [4]): 14% | Max fall in blood pressure (Rattus norvegicus [7]): 37%

CC1(C)Oc2ccc(C(F)(F)F)cc2C(N2CCCC2=O)[C@@H]1O (some centres not stated)
Max fall in blood pressure (Rattus norvegicus [2]): 26% | Max fall in blood pressure (Rattus norvegicus [6]): 17%

CC1(C)Oc2ccncc2[C@@H](N2CCCC2=O)[C@@H]1O
Max fall in blood pressure (Rattus norvegicus [4]): 39% | Max fall in blood pressure (Rattus norvegicus [7]): 41%

CC1(C)Oc2ccc(-c3ccccc3)cc2C(N2CCCC2=O)[C@@H]1O (some centres not stated)
Max fall in blood pressure (Rattus norvegicus [8]): 20% | Max fall in blood pressure (Rattus norvegicus [7]): 14%

Cc1ccc2c(c1)C(N1CCCC1=O)[C@H](O)C(C)(C)O2 (some centres not stated)
Max fall in blood pressure (Rattus norvegicus [1]): 49% | Max fall in blood pressure (Rattus norvegicus [7]): 12%

CC1(C)Oc2ccc(C3CCCC3)cc2C(N2CCCC2=O)[C@@H]1O (some centres not stated)
Max fall in blood pressure (Rattus norvegicus [5]): 24% | Max fall in blood pressure (Rattus norvegicus [8]): 66%

CC1(C)Oc2cccnc2[C@@H](N2CCCC2=O)[C@@H]1O
Max fall in blood pressure (Rattus norvegicus [1]): 15%

Cc1ccc2c(c1)C(N1CCCCC1=O)[C@H](O)C(C)(C)O2 (some centres not stated)
Max fall in blood pressure (Rattus norvegicus [2]): 16% | Max fall in blood pressure (Rattus norvegicus [5]): 33% | Max fall in blood pressure (Rattus norvegicus [7]): 56%

CCCc1ccc2c(c1)C(N1CCCC1=O)[C@H](O)C(C)(C)O2 (some centres not stated)
Max fall in blood pressure (Rattus norvegicus [4]): 17% | Max fall in blood pressure (Rattus norvegicus [7]): 42%

CC1(C)Oc2cc[n+]([O-])cc2[C@@H](N2CCCCC2=O)[C@@H]1O
Max fall in blood pressure (Rattus norvegicus [2]): 39% | Max fall in blood pressure (Rattus norvegicus [5]): 68%

CC1(C)Oc2ccccc2C(N2CCCC2=O)[C@@H]1O (some centres not stated)
Max fall in blood pressure (Rattus norvegicus [1]): 49%

CC1(C)Oc2ccc(C#N)cc2C(N2CCCC2=O)C1O (configuration not stated) [CROMAKALIM]
Max fall in blood pressure (Rattus norvegicus [2]): 39% | Max fall in blood pressure (Rattus norvegicus [5]): 47% | Max fall in blood pressure (Rattus norvegicus [6]): 13%
